The list is not random: actives were taken first. Their share in the collection is about 0.96%.
MEP2 TOR yeast: yeast TOR pathway MEP2-GFP modulation | hit rate 0.51% among 330,000 | GFP response vs DMSO, % at 10 µM | S. cerevisiae MEP2-GFP strain, flow cytometry GFP, 3 h; 100% = DMSO control level;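 active means GFP response versus DMSO above a set limit, roughly screen mean plus 3 SD, cut at about 180% in these data; inconclusive means fewer than 70 cells counted for a yeast strain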;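 further: median GFP fluorescence of the barcode-gated MEP2-GFP cells per well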
LAP4-GFP MLPCN: yeast TOR pathway LAP4-GFP modulation; S. cerevisiae LAP4-GFP multiplex, flow cytometry GFP, 3 h; median GFP as percent of DMSO wells; GFP response vs DMSO, % at 10 µM; hit rate 0.34% among 320,000;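 active means GFP response vs DMSO above a set limit, about the screen mean plus 3 SD, cut at about 150% in these data; inconclusive means under 70 cell events counted for the yeast strain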
T cell modulator: T cell immune modulation candidate | 2C CD8+ T cell-vesicle binding, flow cytometry; active compounds read low | response (vesicle binding), % at 7 µM | hit rate 0.068% among 330,000;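 active means response, share of CD8 T cells binding vesicles, and their 90th percentile fluorescence all below set limits, cut at about 80% in these data, passing the limit was not always enough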;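 further: values below 100% mean blocked vesicle binding to the CD8+ T cells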
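System: murine 2C transgenic CD8+ T lymphocytes; also added: QL9-loaded Drosophila micro-vesicles; times: binding 1.5 h at 37 °C; measured by: flow cytometry, PE anti-B7-1 (FL2) versus Alexa647 anti-CD8 (FL8), PFA-fixed; control set: Peptide-free naked vesicles (low) and QL9 vesicles with 0.7% DMSO vehicle (high)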
AGP1 TOR yeast: alters AGP1-GFP fluorescence in TOR pathway yeast screen. S. cerevisiae AGP1-GFP multiplex flow cytometry, 3 h; GFP as percent of DMSO wells. GFP response vs DMSO, % at 10 µM. hit rate 0.02% among 320,000;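 active means GFP response relative to DMSO above a set limit, near screen average plus 3 SD, cut at about 150% in these data; inconclusive means fewer than 70 cells counted for the yeast strain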;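 further: median GFP channel fluorescence of the gated AGP1 strain per well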
CIT2-GFP yeast: yeast TOR pathway CIT2-GFP modulation. S. cerevisiae CIT2-GFP strain, flow cytometry, 3 h; 100 means same as DMSO wells. GFP response vs DMSO, % at 10 µM. hit rate 0.065% among 320,000. AID 2029;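 active means GFP response relative to DMSO above a set limit, near the screen mean plus 3 SD, cut at about 150% in these data; inconclusive means Fewer than 70 cells measured for a yeast strain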;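 further: ratio of well median GFP fluorescence to mean of DMSO wells on the plate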
RPL19A TOR yeast: yeast TOR pathway RPL19A-GFP modulation; percent response vs DMSO, % at 10 µM; hit rate 0.3% among 330,000; S. cerevisiae RPL19A-GFP strain, flow cytometry, 3 h; active compounds read low;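 active means percent response vs DMSO below 50%; inconclusive means fewer than 70 events counted for the yeast strain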;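 further: median channel GFP fluorescence of the barcoded RPL19A-GFP strain; ratio of sample median GFP to plate DMSO average so 100% = DMSO; lower means less RPL19A-GFP as with rapamycin TOR inhibition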
Starred values were filed as active, the others as inactive; i = inactive; ? = inconclusive; · = no result shown; + = active, no number; ! = not active in a repeat; [ ] = remark or other dose.

SMILES	MEP2 TOR yeast	LAP4-GFP MLPCN	T cell modulator	AGP1 TOR yeast	CIT2-GFP yeast	RPL19A TOR yeast
CCOCCCn1c(=N)c(S(=O)(=O)c2ccccc2)cc2c(=O)n3cc(C)ccc3nc21	176*[may fluoresce violet]	95	244	15	?	87
CC(C)n1nc(C(=O)Nc2cccc(S(=O)(=O)NCc3ccco3)c2)c2ccccc2c1=O	107	103	324	105	93	103
CCOC(=O)C1=C(Cc2ccc(C)cc2)C(=O)c2ccccc2C1=O	113	168*	278	81	83	101
COc1ccccc1Oc1coc2c(CN3CCN(C)CC3)c(O)ccc2c1=O	225*[may fluoresce violet]	89	393	?	?	63
CCOc1ccc(NC(=O)CN(C)C(=O)c2ccc(NC3CC3)c([N+](=O)[O-])c2)cc1OCC	105	102	471	105	95	100
COc1ccc(C(CC(=O)Nc2ccccn2)N2Cc3ccccc3C2=O)cc1OC (configuration not stated)	115	97	237	99	103	102
N#Cc1ccccc1Cn1cc(/C=C/[N+](=O)[O-])c2ccccc21	84	156*	119	98	89	93
COC(=O)c1ccc(CO/N=C/c2ccc(OC)cc2OC)cc1	217*[may fluoresce violet]	76	196	17	?	65
COc1ccccc1NC(=O)C1CCN(S(=O)(=O)c2cccs2)CC1	+[may fluoresce green]	+[may fluoresce green]	i	+[may fluoresce green]	+[may fluoresce green]	i
CCN1CCN(C(=O)/C=C/c2ccc(C)o2)CC1	103	90	280	104	109	104
CC(NC(=O)c1cccc(N2CCCC2=O)c1)c1ccc2c(c1)OCCO2 (configuration not stated)	354*[may fluoresce violet]	74	280	?	?	30*[may fluoresce violet]
COc1ccc(NC(=O)COC(=O)CCC2CCCCC2)cc1	107	94	250	97	100	99
O=C(COc1c(Br)cc(Br)c2cccnc12)N1CCCCC1	120	123	378	97	96	98
O=[N+]([O-])c1ccc(O)c(/C=N/n2c(CO)nc3ccccc32)c1	103	114	164	105	96	103
O=C(O)C1CC=CCC1C(=O)NNS(=O)(=O)c1ccccc1 (configuration not stated)	99	97	460	93	96	93
Cc1ccc(C(=O)OCC(=O)Nc2ccc3c(c2)OCO3)o1	491*[may fluoresce violet]	105	386	21	?	65
Cc1cccc(N2CC(C(=O)NCCC3=CCCCC3)CC2=O)c1C (configuration not stated)	95	92	239	87	81	87
COC(=O)CN(c1ccc(OC)cc1)S(=O)(=O)c1ccc(OC)c(OC)c1	103	103	352	100	104	99
CCc1ccccc1NNC(=O)c1snnc1C	114	103	52*	108	120	108
COc1ccc(-c2cc(CNC(=O)CN3CCN(C)CC3)on2)cc1	257*[may fluoresce violet]	87	419	32	?	·
CCOC(=O)c1c2ccccc2[n+]([O-])n1[C@@H](C)C(N)=O	281*[may fluoresce violet]	105	590	?	?	30*[may fluoresce violet]
COc1ccc(CNS(=O)(=O)c2c(C)[nH]c(C)c2C(=O)N2CCCCC2)cc1	85	86	388	91	93	93
CN1CCN(/N=C/c2c3ccccc3c(Cl)c3ccccc23)CC1	146	163*	408	11	61	72
O=C(N/N=C/c1ccc(Cl)cc1Cl)C(=O)NC1CC1	97	109	237	102	94	101
Cc1ccc(C(=O)O)cc1S(=O)(=O)N1CCSCC1	306*[may fluoresce violet]	105	851	?	?	43*[may fluoresce violet]
SMILES	MEP2 TOR yeast	LAP4-GFP MLPCN	T cell modulator	AGP1 TOR yeast	CIT2-GFP yeast	RPL19A TOR yeast
Cc1nnc(SCC(=O)N(C)C2CCS(=O)(=O)C2)n1Cc1ccccc1 (configuration not stated)	269*[may fluoresce violet]	82	165	?	?	27*[may fluoresce violet]
Cc1ccc(NC(=S)N(CCCN2CCOCC2)Cc2cccs2)c(C)c1	222*	122	249	98	98	99
CCOC(=O)N1CCC(NC(=O)c2cc3c(-c4cccc(OC)c4)nn(C)c3s2)CC1	97	214*	i	100	90	55
CCOc1ccc(S(=O)(=O)N2CCC(C(=O)N3CCCC3)CC2)cc1C	97	103	270	102	99	97
CCOc1ccc2c(c1)c(C(C)=O)c(C)n2-c1ccccc1	628*[may fluoresce violet]	99	367	·	?	35*[may fluoresce violet]
Fc1ccccc1-c1nc(NCCCN2CCOCC2)c2ccccc2n1	208*	111	206	98	103	102
CCOC(=O)C1(CCCc2ccccc2)CCN(S(C)(=O)=O)CC1	102	94	188	96	96	102
Cc1cccc(-n2ncc3c(N4CCCC4)ncnc32)c1	104	125	0.0*	96	96	96
COc1cccc(-c2cc(C(F)(F)F)nc(N3CCOCC3)n2)c1	111	108	197	110	108	106
O=C(Nc1c2ccccc2nc2ccccc12)C(Cl)(Cl)Cl	120	89	198	87	86	46*
COc1ccc(C2=NN(C(=O)COC(=O)c3ccc(NC(=O)CC#N)cc3)C(c3ccco3)C2)cc1 (configuration not stated)	103	101	248	104	98	99
CS(=O)(=O)Nc1cccc(C2=NN(S(C)(=O)=O)C(c3ccc4c(c3)OCO4)C2)c1 (configuration not stated)	104	91	119	94	102	97
CN(C(=O)COC(=O)c1cccc(S(=O)(=O)N2CCCCCC2)c1)C1CCS(=O)(=O)C1 (configuration not stated)	103	99	345	105	97	100
COc1ccccc1CNC(=O)CN(C)S(=O)(=O)c1ccc(F)cc1	99	88	247	95	105	97
Cc1ccc(OCCN2CCN(C(=O)CCC(=O)Nc3nnc(CC(C)C)s3)CC2)cc1	355*[may fluoresce violet]	77	239	?	?	43*[may fluoresce violet]
O=c1cc(O)nc(SCc2ccc(Cl)cc2)[nH]1	352*[may fluoresce violet]	105	242	18	?	57
CC(=O)c1csc(-c2cccc(-c3nc4ccc(Cl)cn4c3NC3CCCCC3)c2)c1	97	112	0.0*	95	88	103

From PubChem
